Reference: ChEMBL document CHEMBL2062466, “Synthesis, DNA binding and antileishmanial activity of low molecular weight bis-arylimidamides” (Eur J Med Chem, 2012)

Columns and labels:
Leishmania amazonensis = assay: Antileishmanial activity against intracellular Leishmania amazonensis; format: functional, organism-based
Leishmania donovani = assay: Antileishmanial activity against intracellular Leishmania donovani; format: functional, organism-based
L6 = assay: Cytotoxicity against rat L6 cells; format: cell-based
Nucleic Acid = assay: Binding affinity to poly(dA-dT)n DNA assessed as increase in melting temperature at 0.3 mol compound per mole of DNA by spectrophotometry; format: nucleic-acid assay
Summary of the method: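 Thermal melting monitored by UV absorbance in 1 cm quartz cuvettes, heated at 0.5 °C/min under thermistor control. CAC 10 buffer: cacodylic acid 10 mM, EDTA 1 mM, NaCl 100 mM, pH 7.0. DNA concentration set from absorbance at 260 nm. Complex at 0.3 mol compound per mol DNA, with DNA alone as control. ΔTm taken from the peak of first-derivative (dA/dT) curves.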

[1] = Selectivity index, ratio of IC50 for rat L6 cells to IC50 for intracellular Leishmania donovani; format: toxicity, cell-based
Mus musculus [2] = assay: Toxicity in uninfected mouse assessed as induction of severe tremors at 30 mg/kg, ip measured 10 mins post dose; format: organism-based; design: dose 30 mg/kg, route intraperitoneal; conditions: in vivo
Mus musculus [3] = assay: Toxicity in uninfected mouse assessed as induction of severe tremors at 10 mg/kg, ip measured 40 mins post dose; format: organism-based; design: dose 10 mg/kg, route intraperitoneal; conditions: in vivo

SMILES	IC50 (Leishmania amazonensis) [µM]	IC50 (Leishmania donovani) [µM]	IC50 (L6) [µM]	ΔTm (Nucleic Acid) [°C]	Selectivity Index [1]	Activity (Mus musculus [2])	Activity (Mus musculus [3])
Cl.Cl.N=C(Nc1ccc(Oc2ccc(NC(=N)c3ccccn3)cc2)cc1)c1ccccn1	0.67	0.028	5	5.2	178	Toxic	–
Cl.Cl.N=C(Nc1ccc(-c2ccc(NC(=N)c3ccccn3)cc2)cc1)c1ccccn1	0.76	0.079	46.9	6	594	Toxic	Toxic
N=C(Nc1ccc(NC(=N)c2ccccn2)cc1)c1ccccn1	> 10	–	> 212	0	–	–	–
N=C(Nc1ccccn1)c1ccc(C(=N)Nc2ccccn2)cc1	5.1	–	> 202	0.5	–	–	–
CC(C)Oc1cc(NC(=N)c2ccccn2)ccc1-c1ccc(NC(=N)c2ccccn2)cc1OC(C)C.Cl.Cl	0.14	0.025	22.9	0.1	916	Toxic	–
N=C(Nc1ccc(COCc2ccc(NC(=N)c3ccccn3)cc2)cc1)c1ccccn1	1.1	–	21.6	4	–	–	–
N=C(Nc1ccc(Cc2ccc(NC(=N)c3ccccn3)cc2)cc1)c1ccccn1	> 10	–	93.5	2.1	–	–	–
N=C(Nc1ccc(NC(=N)c2ncccn2)cc1)c1ncccn1	–	–	> 207	0	–	–	–
CC(C)Oc1cc(NC(=N)c2ccccn2)ccc1-c1ccc(-c2ccc(NC(=N)c3ccccn3)cc2OC(C)C)o1	–	–	3	6	–	–	–
